High-throughput results as filed in PubChem BioAssay.
FGF22 binding – binders of recombinant human FGF22 by thermal shift | activity (Tm shift, normalised), % at 9.99 µM | AID 651658 | Q9HCT0 | 340,000 tested, 1.5% active | SYPRO orange fluorescence; percent of sucrose octasulfate shift, DMSO zero;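 active means mean Tm shift, scaled 0 neutral to 100 positive control, at about 1.3% or above, every replicate too, limit read from the data; inconclusive means no clear call, values can overlap the other calls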
F508del corr – CFTR F508del correction in bronchial cells | CFBE cells, YFP halide quenching; stimulated with forskolin plus potentiator P3; % fluorescence drop versus neutral controls | activity (quench increase), % at 7.58 µM | 350,000 tested, 0.36% active | AID 720511;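 active means mean added fluorescence quench of at least 8% versus neutral control, with both replicates also reaching 8%; inconclusive means only one of the mean or replicate conditions met; inactive means mean below 8% and not both replicates reaching 8%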;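 further: cells transiently co-express mutant CFTR-F508del with the halide-sensitive YFP; corrector assay measuring rescue of mutant channel to the surface after 24 h compound exposure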
E-sel inducer – induces E-selectin expression in human endothelial cells; P16581; 260,000 tested, 0.37% active; AID 686992; activation, % at 7.58 µM; HUVEC E-selectin immunofluorescence imaging; normalized: neutral wells 0, TNF-alpha wells 100;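 active means mean E-selectin-positive cell signal at least 10% of the positive control, reached in at least 60% of replicates, without over 20% cell loss; inconclusive means no rule given, readout overlaps actives, possibly toxicity-flagged; inactive means the rest, including those meeting only one limit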
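Test system: HUVEC | Signal: Immunofluorescence imaging | Read-out: Percent E-selectin-positive cells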
DENV2 CPE – protects cells from dengue virus 2 cytopathic effect; DENV2-infected cells, cytopathic effect rescue, plate reader; CPE inhibition, % at 9.99 µM; 350,000 tested, 1.7% active; AID 651640; in the data active means CPE inhibition above about 20%, passing the limit was not always enough; inconclusive means no clear call, values can overlap the other calls; tested in BHK-21 cells;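 further: 0% = median of neutral control wells and 100% = median of positive control wells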
ERAP1 HTS inh – ERAP1 (human) enzyme inhibition; Q9NZ08; recombinant ERAP1, Leu-AMC fluorescence, 60 min; inhibition, % at 10.7 µM; 340,000 tested, 0.15% active;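 active means mean replicate inhibition of at least 30%, or all replicates individually reaching that 30% level; inactive means mean below 30% and not every replicate reaching it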;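 further: 0% = neutral control wells and 100% = L-leucinethiol positive control wells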
Target sequence (Q9NZ08 whole entry, looked up): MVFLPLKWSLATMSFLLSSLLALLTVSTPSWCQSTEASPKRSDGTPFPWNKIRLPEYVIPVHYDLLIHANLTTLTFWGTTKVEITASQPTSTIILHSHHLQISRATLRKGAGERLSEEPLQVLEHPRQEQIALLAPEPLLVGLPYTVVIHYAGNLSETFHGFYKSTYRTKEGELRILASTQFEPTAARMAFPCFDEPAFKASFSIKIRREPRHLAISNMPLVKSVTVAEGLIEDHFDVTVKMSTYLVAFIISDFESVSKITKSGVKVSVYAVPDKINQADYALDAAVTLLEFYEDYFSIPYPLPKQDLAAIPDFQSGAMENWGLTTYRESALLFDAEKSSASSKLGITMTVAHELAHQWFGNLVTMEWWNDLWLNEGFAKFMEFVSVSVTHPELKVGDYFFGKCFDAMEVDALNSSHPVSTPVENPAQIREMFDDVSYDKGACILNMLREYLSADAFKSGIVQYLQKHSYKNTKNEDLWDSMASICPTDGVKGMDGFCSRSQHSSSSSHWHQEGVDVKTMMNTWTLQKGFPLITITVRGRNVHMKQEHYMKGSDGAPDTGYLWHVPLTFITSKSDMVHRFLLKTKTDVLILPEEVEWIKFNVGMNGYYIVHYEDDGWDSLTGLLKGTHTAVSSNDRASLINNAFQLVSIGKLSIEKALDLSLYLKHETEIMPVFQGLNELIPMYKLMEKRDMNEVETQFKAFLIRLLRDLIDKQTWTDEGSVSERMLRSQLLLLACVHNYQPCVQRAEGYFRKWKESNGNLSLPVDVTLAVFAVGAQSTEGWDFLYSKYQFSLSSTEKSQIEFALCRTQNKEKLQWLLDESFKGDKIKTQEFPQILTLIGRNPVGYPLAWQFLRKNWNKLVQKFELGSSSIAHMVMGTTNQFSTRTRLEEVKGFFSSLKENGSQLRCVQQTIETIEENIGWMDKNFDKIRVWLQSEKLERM
Active calls of the source: *; ? = inconclusive; · = no result shown; ! = not confirmed by another sample. Only some compounds are listed: those with a hit (about 3.7% of all), similar ones and a draw of the others.

SMILES	FGF22 binding	F508del corr	E-sel inducer	DENV2 CPE	ERAP1 HTS inh
C[C@@H]1CN([C@H](C)CO)C(=O)c2cccc(NC(=O)C3CCOCC3)c2O[C@@H]1CN(C)S(C)(=O)=O	0	-2	-15	2	-1
COc1ccc(NC(=O)C2CCCN2C(=O)Nc2cccc(F)c2)cc1 (stereo not drawn)	0	9.7*	6	1	·
CN(C)C(=O)c1cccc(-c2ccc3c(c2)[C@H]2[C@H](CCN2C(=O)c2ccc4c(c2)OCO4)[C@@H](CO)N3)c1	·	-2	1	·	·
O=C(C[C@H]1C=C[C@@H](NC(=O)CCN2CCCCC2)[C@H](CO)O1)Nc1ccccc1	·	0	0	15	1
C[C@@H]1CCCCO[C@H](CN(C)S(C)(=O)=O)[C@H](C)CN([C@H](C)CO)C(=O)c2cc(N(C)C)ccc2O1	0	-2	1	?	-6
CN1c2ccc(-c3ccccc3F)cc2[C@H]2[C@H](CCN2S(=O)(=O)c2ccc(F)cc2)[C@H]1CO	0	3	0	65*	·
C[C@@H]1CN([C@H](C)CO)C(=O)c2cc(NC(=O)Cc3ccccc3)ccc2O[C@H]1CN(C)CC1CC1	0	-4	1	-8	-2
CCC(=O)N1CC(=O)N2[C@@H](CO)[C@@H](c3ccc(-c4ccc(C#N)cc4)cc3)[C@@H]2C1	·	3	0	-6	5
Cc1ccccc1-c1ccc([C@H]2[C@@H](CO)N3C(=O)CN(C(=O)Nc4ccc(F)cc4)C[C@@H]23)cc1	·	-1	0	10	-1
CCCNC(=O)C[C@@H]1C[C@H]2c3cc(NC(=O)c4cccnc4)ccc3O[C@H]2[C@H](CO)O1	0	1	0	-5	·
COc1ccc(NC(=O)c2nc(C)c(C3(C)CC(c4cccnc4)=NO3)s2)cc1 (stereo not drawn)	0	17*	0	0	1
C[C@H](CO)N1C[C@H](C)[C@H](CN(C)Cc2cncnc2)Oc2cc(-c3ccncc3)ccc2S1(=O)=O	0	7	-4	1	-3
CCC(=O)N1C[C@H](C)[C@H](OC)CN(C)C(=O)c2cc(NC(=O)NC3CCCC3)ccc2OC[C@@H]1C	0	-2	0	39*	1
CCOP(=O)(OCC)C(NC(=O)Nc1c(C)cc(C)cc1C)c1ccccc1 (stereo not drawn)	43*	·	·	-2	3
O=C1O[C@H](c2ccccc2)[C@H](c2ccccc2)N2[C@H]1[C@@H](C(=O)N1CCCCCCC1)[C@]1(C(=O)Nc3ccccc31)[C@H]2c1ccccc1OCCO	0	-6	·	42*	5
C[C@H]1CN([C@@H](C)CO)C(=O)CCCn2nncc2CO[C@H]1CN(C)S(=O)(=O)c1ccccc1F	0	-2	0	27*!	-2
C[C@@H]1CCCCO[C@H](CN(C)C)[C@@H](C)CN([C@@H](C)CO)C(=O)c2cc(NC(=O)CCC(F)(F)F)ccc2O1	0	-2	0	-8	-1
CCN1CCN(C(=O)C2CCN(Cc3nc(-c4cccc(Cl)c4)oc3C)CC2)CC1	0	1	0	9	·
C[C@H](NC(=O)C[C@@H]1CC[C@@H]2[C@H](COC[C@@H](O)CN2C(=O)Nc2ccccc2)O1)c1ccccc1	0	-4	0	7	0
Cc1noc(C)c1NC(=O)N(C)C[C@H]1Oc2c(NC(=O)NC3CCCCC3)cccc2C(=O)N([C@H](C)CO)C[C@@H]1C	0	2	·	-2	-1
COc1cc2c(cc1OC)[C@@]1(c3ccccc3)CCCC[C@H]1[C@@H]2NC(=O)C(F)(F)F	0	-1	0	20*	-2
CCC(=O)N1[C@@H]2c3ccc(/C=C/c4ccccc4)c(=O)n3C[C@H]1[C@H](CO)[C@H]2C(=O)N(C)C	0	1	0	0	38*
OC[C@@H]1Nc2ccc(-c3ccccc3)cc2[C@H]2[C@@H]1CCN2Cc1ccc(F)cc1	1	-1	1	49*	1
CC(C)C#Cc1ccc2c(c1)O[C@H](CN(C)C(=O)Nc1ccccc1)[C@H](C)CN([C@@H](C)CO)S2(=O)=O	1	-1	·	11	-2
COc1ccccc1NC(=O)CN(Cc1ccco1)C(=O)c1ccc(N2CCCC2=O)cc1	44*	2	1	?	2
SMILES	FGF22 binding	F508del corr	E-sel inducer	DENV2 CPE	ERAP1 HTS inh
C[C@H](CO)N1C[C@H](C)[C@H](CN(C)Cc2ccc(C(=O)O)cc2)Oc2ccc(NC(=O)Nc3cccc4ccccc34)cc2CC1=O	0	2	0	5	51*
OC(Cc1ccncc1)c1ccccc1Cl (stereo not drawn)	43*	-4	1	8	2
Cc1ccc(S(=O)(=O)NC(=O)Nc2ccccc2)cc1	0	-3	-1	-1	-4
CCCCCCCCCCOC(=O)Cn1c(COc2ccccc2)[n+](C)c2ccccc21	-1	0	·	-4	49*
Cc1ccc(C2NC(=S)NC3=C2C(=O)CCC3)cc1 (stereo not drawn)	43*	2	0	-1	3
CC(=O)NC(c1ccc(C(C)C)cc1)c1ccc2cccnc2c1O (stereo not drawn)	0	8.9*	0	1	-3
CO[C@H]1CN(C)C(=O)c2ccc(NC(=O)C3CCCC3)cc2OC[C@H](C)N(C)C[C@@H]1C	·	0	0	52*	1
COC(=O)C(C)N1C(=O)S/C(=C\c2ccc(-c3ccc(C(=O)O)cc3C)o2)C1=O (stereo not drawn)	0	-3	0	-2	57*
Cc1cc(C)nc(-n2ncc3c2CCCC3=O)n1	43*	2	·	·	-1
O=C(NCc1ccccc1)[C@H]1CCCN1C(=O)[C@H]1CCCN1C(=O)c1ccc(Cl)cc1	0	1	0	44*	-1
OC(c1ccccc1)(c1ccccc1)C1CCN(CCCOc2cccc(F)c2)CC1	0	-1	0	56*	-6
CC(=O)N1CCCCN2[C@H](CO)[C@H](c3ccc(C#Cc4ccccc4F)cc3)[C@H]2C1	0	1	0	-11	-2
O=C(C[C@H]1CC[C@@H]2[C@H](COC[C@@H](O)CN2Cc2cccc(-c3ccncc3)c2)O1)N1CCCCC1	0	-3	0	11	-2
O=C(Nc1ccc2c(c1)OCO2)N[C@@H]1CC[C@@H](CCNC(=O)C2CC2)O[C@H]1CO	0	-2	0	0	4
COc1ccc(/C=C/C(=O)c2cc3c(cc2N)OCO3)cc1	43*	-3	·	-2	2
CCN(C(=O)COC(=O)c1ccccc1NC(=O)c1ccco1)C1CCS(=O)(=O)C1 (stereo not drawn)	43*	-1	·	9	1
CO[C@@H]1CN(C)C(=O)c2cc(NC(=O)C3CC3)ccc2OC[C@@H](C)N(C(=O)c2cnccn2)C[C@H]1C	0	-3	0	0	0
C[C@@H]1CN([C@@H](C)CO)C(=O)c2cc(C3=CCCCC3)cnc2O[C@@H]1CN(C)C(=O)Cc1ccccc1	0	1	0	46*	-1
